The RNAGym collection of RNA variant scans (doi:10.1038/s41586-018-0170-7)

B1: tRNA (parent)
chain: GUUCCGUUGGCGUAAUGGUAACGCGUCUCCCUCCUAAGGAGAAGACUGCGGGUUCGAGUCCCGUACGGAACG

Variants of: B1
Assay: yeast fitness, log relative to wild type (ln ratio); higher = fitter; tRNA-Arg(CCU), competitive growth, 37 C, 1 M NaCl
In short: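 Fitness is the natural log of a genotype's generation count divided by that of the wild type. A combinatorial library of tRNA-Arg(CCU) variants sat on a HIS3 centromeric plasmid in BY4742 lacking the chromosomal gene, from two independent transformations. Pools grew 4 generations in SC-HIS at 30 °C, then ~6.5 generations (~26.5 h) in SC-HIS 1M NaCl at 37 °C, with three outputs per input. Generations came from OD-scaled log2 output/input frequency, inverse-variance weighted across replicates, with variants counted by 125 bp paired-end Illumina sequencing.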

| Variant | yeast fitness (ln) |
| --- | --- |
| ACUCCAUUGGCGUAAUGGUAACGCGUCUCCCUCCUAAGGAGAAGACUGCGGGUUCGAGUCCCGUAUGGGAUG | -0.31 |
| AUUCCGUUGGCGUAAUGGUAACGCGUCUCCCUCCUAAGGAGAAGAUUGCGGGUUCGAGUCCCGUAUGGAAUG | -0.0203 |
| AUUCCUUUGGCGUAAUGGUAACGCGUCUCCCUCCUAAGGAGAAGAUUGCGGGUUCGAGUCCCGUACGGAUCG | -0.14 |
| ACUCCGUUGGCGUAAUGGUAACGCGUCUCCCUCCUAAGGAGACGACUGCGGGUUCGAGUCCCGUAUGGAGCG | -0.161 |
| ACUCCUUUGGCGUAAUGGUAACGCGUCUCCCUCCUAAGGAGAAGAUUGCGGGUUCGAGUCCCGUAUGGGGCG | -0.183 |
| AGUCCUUUGGCGUAAUGGUAACGCGUUUCCCUCCUAAGGAGAAGACUGCGGGUUCGAGUCCCGUAUGGGUCG | -0.307 |
| AGUCCGUUGGCGUAAUGGUAACGCGUUUCCCUCCUAAGGAGAAGACUGCGGGUUCGAGUCCCGUACGGAUUG | -0.0262 |
| GGUCCUUUGGCGUAAUGGUAACGCGUUUCCCUCCUAAGGAGACGAUUGCGGGUUCGAGUCCCGUAUGGAUCG | -0.227 |
| GCUCCAUUGGCGUAAUGGUAACGCGUCUCCCUCCUAAGGAGAAGACUGCGGGUUCGAGUCCCGUAAGGAUUG | -0.0758 |
| GUUCCUUUGGCGUAAUGGUAACGCGUCUCCCUCCUAAGGAGACGAUUGCGGGUUCGAGUCCCGUAAGGGUUG | -0.314 |
| GUUCCGUUGGCGUAAUGGUAACGCGUCUCCCUCCUAAGGAGAAGAUUGCGGGUUCGAGUCCCGUACGGGUCG | -0.0401 |
| GCUCCGUUGGCGUAAUGGUAACGCGUUUCCCUCCUAAGGAGACGAUUGCGGGUUCGAGUCCCGUAAGGGGCG | -0.0542 |
| ACUCCUUUGGCGUAAUGGUAACGCGUCUCCCUCCUAAGGAGAAGACUGCGGGUUCGAGUCCCGUAUGGGUCG | -0.244 |
| GCUCCAUUGGCGUAAUGGUAACGCGUUUCCCUCCUAAGGAGACGAUUGCGGGUUCGAGUCCCGUAUGGAGCG | -0.0221 |
| AGUCCAUUGGCGUAAUGGUAACGCGUUUCCCUCCUAAGGAGACGAUUGCGGGUUCGAGUCCCGUACGGAGCG | -0.224 |
| AUUCCGUUGGCGUAAUGGUAACGCGUCUCCCUCCUAAGGAGACGACUGCGGGUUCGAGUCCCGUAUGGGAUG | -0.377 |
| GCUCCGUUGGCGUAAUGGUAACGCGUCUCCCUCCUAAGGAGACGACUGCGGGUUCGAGUCCCGUACGGGUCG | -0.235 |
| GGUCCGUUGGCGUAAUGGUAACGCGUUUCCCUCCUAAGGAGAAGACUGCGGGUUCGAGUCCCGUAUGGGGUG | -0.264 |
| GGUCCUUUGGCGUAAUGGUAACGCGUUUCCCUCCUAAGGAGAAGAUUGCGGGUUCGAGUCCCGUAAGGGUUG | -0.314 |
| AUUCCGUUGGCGUAAUGGUAACGCGUCUCCCUCCUAAGGAGAAGACUGCGGGUUCGAGUCCCGUAUGGGAUG | -0.515 |
| ACUCCUUUGGCGUAAUGGUAACGCGUCUCCCUCCUAAGGAGAAGAUUGCGGGUUCGAGUCCCGUAUGGGUUG | -0.317 |
| AGUCCUUUGGCGUAAUGGUAACGCGUCUCCCUCCUAAGGAGACGAUUGCGGGUUCGAGUCCCGUAUGGAACG | -0.271 |
| GUUCCGUUGGCGUAAUGGUAACGCGUUUCCCUCCUAAGGAGACGACUGCGGGUUCGAGUCCCGUAUGGGAUG | -0.344 |
| GUUCCGUUGGCGUAAUGGUAACGCGUUUCCCUCCUAAGGAGACGACUGCGGGUUCGAGUCCCGUAAGGAGCG | -0.135 |
| AUUCCAUUGGCGUAAUGGUAACGCGUUUCCCUCCUAAGGAGAAGACUGCGGGUUCGAGUCCCGUAUGGGAUG | -0.321 |

| Variant | yeast fitness (ln) |
| --- | --- |
| AUUCCGUUGGCGUAAUGGUAACGCGUUUCCCUCCUAAGGAGACGACUGCGGGUUCGAGUCCCGUAAGGAGCG | -0.173 |
| AUUCCUUUGGCGUAAUGGUAACGCGUCUCCCUCCUAAGGAGAAGACUGCGGGUUCGAGUCCCGUACGGGAUG | -0.186 |
| GCUCCUUUGGCGUAAUGGUAACGCGUCUCCCUCCUAAGGAGAAGACUGCGGGUUCGAGUCCCGUAAGGAGUG | -0.0156 |
| GUUCCUUUGGCGUAAUGGUAACGCGUUUCCCUCCUAAGGAGACGAUUGCGGGUUCGAGUCCCGUACGGAGUG | -0.337 |
| GGUCCAUUGGCGUAAUGGUAACGCGUCUCCCUCCUAAGGAGAAGACUGCGGGUUCGAGUCCCGUACGGAGCG | -0.114 |
| ACUCCGUUGGCGUAAUGGUAACGCGUUUCCCUCCUAAGGAGACGAUUGCGGGUUCGAGUCCCGUAUGGGGUG | -0.2 |
| ACUCCAUUGGCGUAAUGGUAACGCGUCUCCCUCCUAAGGAGAAGACUGCGGGUUCGAGUCCCGUAAGGAGUG | -0.127 |
| GGUCCUUUGGCGUAAUGGUAACGCGUCUCCCUCCUAAGGAGAAGACUGCGGGUUCGAGUCCCGUAUGGAUCG | -0.0342 |
| AGUCCAUUGGCGUAAUGGUAACGCGUUUCCCUCCUAAGGAGACGACUGCGGGUUCGAGUCCCGUACGGAUUG | -0.365 |
| ACUCCGUUGGCGUAAUGGUAACGCGUUUCCCUCCUAAGGAGAAGACUGCGGGUUCGAGUCCCGUACGGAUCG | -0.0826 |
| GCUCCAUUGGCGUAAUGGUAACGCGUCUCCCUCCUAAGGAGAAGAUUGCGGGUUCGAGUCCCGUAUGGAAUG | -0.164 |
| GUUCCAUUGGCGUAAUGGUAACGCGUCUCCCUCCUAAGGAGACGACUGCGGGUUCGAGUCCCGUAUGGAACG | -0.0381 |
| AGUCCGUUGGCGUAAUGGUAACGCGUUUCCCUCCUAAGGAGAAGAUUGCGGGUUCGAGUCCCGUAUGGGUCG | -0.265 |
| AUUCCAUUGGCGUAAUGGUAACGCGUUUCCCUCCUAAGGAGACGAUUGCGGGUUCGAGUCCCGUACGGAUCG | -0.201 |
| GGUCCGUUGGCGUAAUGGUAACGCGUCUCCCUCCUAAGGAGAAGACUGCGGGUUCGAGUCCCGUAAGGAACG | -0.0285 |
| GCUCCGUUGGCGUAAUGGUAACGCGUCUCCCUCCUAAGGAGACGAUUGCGGGUUCGAGUCCCGUACGGGUUG | -0.307 |
| GCUCCAUUGGCGUAAUGGUAACGCGUUUCCCUCCUAAGGAGAAGACUGCGGGUUCGAGUCCCGUAUGGGUCG | -0.138 |
| AUUCCGUUGGCGUAAUGGUAACGCGUCUCCCUCCUAAGGAGACGACUGCGGGUUCGAGUCCCGUACGGGUCG | -0.257 |
| AUUCCGUUGGCGUAAUGGUAACGCGUCUCCCUCCUAAGGAGAAGAUUGCGGGUUCGAGUCCCGUAAGGAAUG | -0.243 |
| GUUCCGUUGGCGUAAUGGUAACGCGUUUCCCUCCUAAGGAGACGAUUGCGGGUUCGAGUCCCGUACGGGUUG | -0.317 |
| AGUCCGUUGGCGUAAUGGUAACGCGUUUCCCUCCUAAGGAGAAGAUUGCGGGUUCGAGUCCCGUAAGGAGUG | -0.203 |
| GGUCCUUUGGCGUAAUGGUAACGCGUCUCCCUCCUAAGGAGACGAUUGCGGGUUCGAGUCCCGUAUGGAUUG | -0.22 |
| AGUCCUUUGGCGUAAUGGUAACGCGUUUCCCUCCUAAGGAGAAGACUGCGGGUUCGAGUCCCGUACGGGGUG | -0.448 |
| GCUCCGUUGGCGUAAUGGUAACGCGUCUCCCUCCUAAGGAGAAGAUUGCGGGUUCGAGUCCCGUAAGGGGCG | -0.0391 |
| GGUCCUUUGGCGUAAUGGUAACGCGUUUCCCUCCUAAGGAGACGACUGCGGGUUCGAGUCCCGUAUGGGGCG | -0.39 |

| Variant | yeast fitness (ln) |
| --- | --- |
| ACUCCGUUGGCGUAAUGGUAACGCGUCUCCCUCCUAAGGAGACGAUUGCGGGUUCGAGUCCCGUAUGGAGUG | -0.0729 |
| AUUCCGUUGGCGUAAUGGUAACGCGUCUCCCUCCUAAGGAGACGACUGCGGGUUCGAGUCCCGUACGGAAUG | -0.0202 |
| AGUCCUUUGGCGUAAUGGUAACGCGUCUCCCUCCUAAGGAGACGAUUGCGGGUUCGAGUCCCGUAAGGGUUG | -0.314 |
| GGUCCAUUGGCGUAAUGGUAACGCGUCUCCCUCCUAAGGAGACGAUUGCGGGUUCGAGUCCCGUACGGAACG | -0.0442 |
| GCUCCAUUGGCGUAAUGGUAACGCGUCUCCCUCCUAAGGAGAAGACUGCGGGUUCGAGUCCCGUAUGGGAUG | -0.225 |
| GCUCCAUUGGCGUAAUGGUAACGCGUCUCCCUCCUAAGGAGAAGAUUGCGGGUUCGAGUCCCGUACGGGGCG | -0.0375 |
| ACUCCGUUGGCGUAAUGGUAACGCGUCUCCCUCCUAAGGAGAAGAUUGCGGGUUCGAGUCCCGUACGGAGUG | 0.000912 |
| GUUCCUUUGGCGUAAUGGUAACGCGUUUCCCUCCUAAGGAGACGAUUGCGGGUUCGAGUCCCGUAAGGGAUG | -0.439 |
| GCUCCUUUGGCGUAAUGGUAACGCGUCUCCCUCCUAAGGAGAAGACUGCGGGUUCGAGUCCCGUAUGGAACG | -0.0417 |
| GGUCCAUUGGCGUAAUGGUAACGCGUUUCCCUCCUAAGGAGACGACUGCGGGUUCGAGUCCCGUACGGGAUG | -0.391 |
| AUUCCUUUGGCGUAAUGGUAACGCGUCUCCCUCCUAAGGAGAAGAUUGCGGGUUCGAGUCCCGUAUGGAGCG | -0.195 |
| AGUCCUUUGGCGUAAUGGUAACGCGUCUCCCUCCUAAGGAGAAGAUUGCGGGUUCGAGUCCCGUAUGGGUCG | -0.288 |
| GUUCCAUUGGCGUAAUGGUAACGCGUCUCCCUCCUAAGGAGACGACUGCGGGUUCGAGUCCCGUACGGAUCG | -0.143 |
| AUUCCUUUGGCGUAAUGGUAACGCGUUUCCCUCCUAAGGAGAAGACUGCGGGUUCGAGUCCCGUAUGGGGCG | -0.47 |
| AGUCCGUUGGCGUAAUGGUAACGCGUUUCCCUCCUAAGGAGACGAUUGCGGGUUCGAGUCCCGUAAGGAUCG | -0.175 |
| GCUCCAUUGGCGUAAUGGUAACGCGUUUCCCUCCUAAGGAGAAGACUGCGGGUUCGAGUCCCGUACGGGUUG | -0.309 |
| GCUCCUUUGGCGUAAUGGUAACGCGUCUCCCUCCUAAGGAGACGAUUGCGGGUUCGAGUCCCGUACGGGUUG | -0.393 |
| GCUCCUUUGGCGUAAUGGUAACGCGUCUCCCUCCUAAGGAGACGAUUGCGGGUUCGAGUCCCGUACGGAGCG | -0.113 |
| AUUCCAUUGGCGUAAUGGUAACGCGUUUCCCUCCUAAGGAGAAGACUGCGGGUUCGAGUCCCGUAUGGAUUG | -0.461 |
| AUUCCGUUGGCGUAAUGGUAACGCGUUUCCCUCCUAAGGAGACGAUUGCGGGUUCGAGUCCCGUAAGGGGCG | -0.189 |
| AUUCCUUUGGCGUAAUGGUAACGCGUCUCCCUCCUAAGGAGAAGACUGCGGGUUCGAGUCCCGUAAGGAGCG | -0.196 |
| AUUCCUUUGGCGUAAUGGUAACGCGUUUCCCUCCUAAGGAGACGAUUGCGGGUUCGAGUCCCGUAUGGAACG | -0.475 |
| AUUCCAUUGGCGUAAUGGUAACGCGUCUCCCUCCUAAGGAGAAGAUUGCGGGUUCGAGUCCCGUAUGGGGCG | -0.136 |
| AGUCCAUUGGCGUAAUGGUAACGCGUCUCCCUCCUAAGGAGAAGAUUGCGGGUUCGAGUCCCGUACGGAUUG | -0.559 |
| GGUCCAUUGGCGUAAUGGUAACGCGUUUCCCUCCUAAGGAGAAGACUGCGGGUUCGAGUCCCGUAAGGGUUG | -0.499 |
